The record followed here is ChEMBL document CHEMBL1126711, “The synthesis of novel GABA uptake inhibitors. 1. Elucidation of the structure-activity studies leading to the choice of (R)-1-[4,4-bis(3-methyl-2-thienyl)-3-butenyl]-3-piperidinecarboxylic acid (tiagabine) as an anticonvulsant drug candidate” (J Med Chem, 1993).

Structures are written as SMILES. pIC50: −log10 of the molar value.

Data set [1] relates to Mus musculus. Briefly: In vivo anticonvulsant effect of DMCM-induced clonic seizures in mice at 15 mg/kg intraperitoneal dose expressed as effective dose. The class given is functional. As to conditions: ip. The essentials: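 Mice; test compound given ip. Clonic seizures induced with DMCM at 15 mg/kg ip. Inhibition of clonic seizures scored by observation, and ED50 expressed in mg/kg.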

Data set [2] in a line: Lipophilicity measured as partition between octanol and pH 7.4 buffer. The class given is physicochemical. As to conditions: octanol/pH 7.4 buffer.
Data set [3] is described as follows: In vitro inhibition of [3H]GABA uptake in rat synaptosomes. The data set is classed as functional, subcellular, Brain. The essentials:
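Rat forebrain homogenized in ice-cold 0.32 M sucrose, spun 10 min at 600g at 4 °C, and the pellet resuspended in pH 7.4 Na/K/Ca/Mg phosphate-glucose buffer. Synaptosomes (0.1 mg protein) preincubated with test substance 8 min at 30 °C. [3H]GABA (final 0.9 nM) plus unlabeled GABA (final 0.9 nM) then added for a further 8 min, followed by filtration. Uptake in the presence of 500 μM nipecotic acid subtracted. IC50 is the mean of 3–7 determinations ± SE.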

For data set [4], the species on record is Mus musculus. Briefly: Anticonvulsant effect of DMCM-induced seizures in mice expressed as effective dose.

For the molecule `Cc1ccsc1C(=CCCN1CCC[C@@H](C(=O)O)C1)c1sccc1C.Cl` [TIAGABINE HYDROCHLORIDE], in the data set with Mus musculus [1], the ED50 (as a rule, the dose at which the effect has come halfway, by size or by number of responders) is 1.2 mg/kg. The logD (as a rule, the decadic logarithm of the distribution of all forms, ionised or not, between an organic phase and buffer at a given pH) in data set [2] stood at 1.59. Also, in data set [3], the pIC50 – broadly, −log10 of the IC50, conventionally taken in molar units – is 7.17.

As for `CN1C(=O)CN=C(c2ccccc2)c2cc(Cl)ccc21` [DIAZEPAM], in the data set filed under Mus musculus [4], it took a dose of 2.5 mg/kg to reach the 50% effect level (ED50).

`O=C(O)C1CCCN(CCC=C(c2cccs2)c2cccs2)C1` (configuration not stated) showed a pIC50 in data set [3] of 6.59.

In the case of `Cc1ccsc1/C(=C\CCN1CCC[C@H](C(=O)O)C1)c1c(C)cccc1C`, the pIC50 in data set [3] was 6.61.

In the data set with Mus musculus [1], `Cl.O=C(O)C1=CCCN(CCC=C(c2ccccc2)c2ccccc2)C1` returned an ED50 of 3.6 mg/kg. The pIC50 in data set [3] was 6.47.

Molecule `O=C(O)C1=CCCN(CC/C=C(/c2ccccc2)c2cccs2)C1` showed a pIC50 in data set [3] of 6.58.

In the data set on Mus musculus [1], `Cc1ccsc1C(=CCCN1CCC=C(C(=O)O)C1)c1sccc1C.Cl` yielded an ED50 of 1.8 mg/kg. The pIC50 in data set [3] was 6.86.

As to `Cc1ccsc1/C(=C\CCN1CCC=C(C(=O)O)C1)c1ccc(Cl)cc1`, in data set [3], the negative-log IC50 (pIC50) is 6.07.

Turning to `Cc1ccccc1C(=CCCN1CCC[C@H](C(=O)O)C1)c1ccccc1C.Cl`, it took a dose of 1.3 mg/kg to reach the 50% effect level with Mus musculus [1] (ED50).

For `Cl.O=C(O)C1CCCN(CCC=C(c2ccccc2)c2ccccc2)C1` (configuration not stated), in the data set on Mus musculus [1], the ED50 came out at 3.1 mg/kg. In data set [3], this molecule gave a pIC50 of 6.48.

`Cc1ccccc1C(OCCN1CCCC(C(=O)O)C1)c1ccccc1C` (configuration not stated) had a pIC50 in data set [3] of 6.41.

Molecule `Cc1ccc(/C(=C/CCN2CCC[C@H](C(=O)O)C2)c2sccc2C)c(C)c1` gave a pIC50 in data set [3] of 6.58.

In the data set on Mus musculus [1], `Cc1ccccc1/C(=C/CCN1CCC=C(C(=O)O)C1)c1sccc1C.Cl` registered an ED50 of 1.9 mg/kg. Moreover, in data set [3], the pIC50 was 6.89.

As to `COc1ccc(C(OCCN2CCCC(C(=O)O)C2)c2ccc(OC)cc2)cc1` (configuration not stated), the pIC50 in data set [3] was below 5.52.

Molecule `Cc1ccccc1/C(=C/CCN1CCC[C@H](C(=O)O)C1)c1sccc1C.Cl` showed an ED50 with Mus musculus [1] of 1.2 mg/kg.

Molecule `Cc1ccsc1/C(=C\CCN1CCCC(C(=O)O)C1)c1ccccc1` (configuration not stated) had a pIC50 in data set [3] of 6.54.

In data set [3], `Cc1ccsc1/C(=C\CCN1CCC=C(C(=O)O)C1)c1cc(Cl)cc(Cl)c1` showed a pIC50 of 5.73.

`Cc1cc(Cl)ccc1/C(=C/CCN1CCC=C(C(=O)O)C1)c1sccc1C`: the pIC50 in data set [3] was 6.52.

In the data set with Mus musculus [1], `Cc1ccsc1C(=CCCN1CCCC(C(=O)O)C1)c1sccc1C.Cl` (configuration not stated) displayed an ED50 of 2.6 mg/kg. In data set [3], this molecule showed a pIC50 of 7.06.

In data set [3], `Cc1ccsc1C(=CCCN1CCC[C@H](C(=O)O)C1)c1sccc1C` showed a pIC50 of 6.66.

The molecule `Cc1ccsc1/C(=C\CCN1CCC[C@H](C(=O)O)C1)c1cccs1.Cl` showed an ED50 with Mus musculus [1] of 2.5 mg/kg. The molecule also showed a pIC50 in data set [3] of 7.22.

With `Cc1ccsc1/C(=C\CCN1CCC=C(C(=O)O)C1)c1cccs1.Cl`, the ED50 with Mus musculus [1] was found to be 2.1 mg/kg. Besides, the pIC50 in data set [3] was 6.95.

On to `O=C(O)C1CCCN(CCOC(c2ccccc2)c2ccccc2)C1` (configuration not stated), for which, in data set [3], the pIC50 was 5.86.

As for `Cc1ccsc1/C(=C\CCN1CCC=C(C(=O)O)C1)c1ccc(Cl)cc1Cl`, in data set [3], the pIC50 was 6.49.

`O=C(O)[C@H]1CCCN(CCC=C2c3ccccc3-c3ccccc32)C1` had a pIC50 in data set [3] of 5.72.

Take `Cc1ccsc1/C(=C\CCN1CCC[C@@H](C(=O)O)C1)c1cccs1`: the pIC50 in data set [3] was 6.16.

Take `Cl.Cn1cccc1/C(=C\CCN1CCC=C(C(=O)O)C1)c1ccccc1`: the ED50 with Mus musculus [1] stood at 1.8 mg/kg. The same molecule gave a pIC50 in data set [3] of 6.89.
